The values below come from ChEMBL document CHEMBL1156002, “Synthesis, Raman, FT-IR, NMR spectroscopic characterization, antimicrobial activity, cytotoxicity and DNA binding of new mixed aza-oxo-thia macrocyclic compounds” (2009).

Structures are written as SMILES.

What all share (format): functional
The subject of assay [1] is Hanseniaspora guilliermondii. In words: Antifungal activity against Hanseniaspora guilliermondii DSM 3432 at 10 ug after 72 hrs by agar disk diffusion assay. The settings on record: DSM 3432, 72 h, read-out: IZ. Put shortly:
(§1)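 Sterile 6 mm paper discs were loaded with ligand solution freshly prepared in DMSO and placed on inoculated agar. The inoculum came from broth cultures: bacteria in Nutrient Broth at 30 °C for 24 h, yeasts in Malt Extract Broth for 48 h. Plates were incubated at 35 °C for 24 h (bacteria) or 25 °C for 72 h (yeasts). A DMSO solvent control and a reference antibiotic disc were included on each plate.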

Assay [2] has as its system Candida albicans. In words: Antifungal activity against Candida albicans ATCC 10231 at 10 ug after 72 hrs by agar disk diffusion assay. The settings on record: ATCC 10231, 72 h, read-out: IZ. A digest of the protocol: as §1
For assay [3], the system named is Kluyveromyces marxianus. In words: Antifungal activity against Kluyveromyces fragilis NRRL 2415 at 10 ug after 72 hrs by agar disk diffusion assay. The note with it: NRRL 2415, 72 h, read-out: IZ. Put shortly: as §1
Assay [4] deals with Debaryomyces hansenii. In words: Antifungal activity against Debaryomyces hansenii DSM 70238 at 10 ug after 72 hrs by agar disk diffusion assay. The note with it: DSM 70238, 72 h, read-out: IZ. A digest of the protocol:
as §1
(A growth-free zone around the sample is the usual read-out of agar diffusion tests.)

The subject of assay [5] is Rhodotorula mucilaginosa. In words: Antifungal activity against Rhodotorula rubra DSM 70403 at 10 ug after 72 hrs by agar disk diffusion assay. The note with it: DSM 70403, 72 h, read-out: IZ. Put shortly: as §1
Assay [6] relates to Bacillus cereus. In words: Antibacterial activity against Bacillus cereus ATCC 7064 at 10 ug after 24 hrs by agar disk diffusion assay. The settings on record: ATCC 7064, 24 h, read-out: IZ. Put shortly: (§2)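 Disk diffusion with sterile 6 mm discs loaded with DMSO solutions of the test agents and placed on inoculated agar. Bacteria were pre-grown in Nutrient Broth at 30 °C for 24 h, and plates were incubated at 35 °C for 24 h. Each plate carried a reference antibiotic disc matched to the organism, and a DMSO-only solvent control was run.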

In assay [7] the test system is Klebsiella pneumoniae. In words: Antibacterial activity against Klebsiella pneumoniae UC57 at 10 ug after 24 hrs by agar disk diffusion assay. The settings on record: UC57, 24 h, read-out: IZ. A digest of the protocol:
as §2

In assay [8] the test system is Listeria monocytogenes. In words: Antibacterial activity against Listeria monocytogenes ATCC 15313 at 10 ug after 24 hrs by agar disk diffusion assay. The settings on record: ATCC 15313, 24 h, read-out: IZ. A digest of the protocol: as §2
Assay [9] relates to Proteus vulgaris. In words: Antibacterial activity against Proteus vulgaris ATCC 8427 at 10 ug after 24 hrs by agar disk diffusion assay. The settings on record: ATCC 8427, 24 h, read-out: IZ. A digest of the protocol:
as §2

Assay [10] concerns Pseudomonas aeruginosa. In words: Antibacterial activity against Pseudomonas aeruginosa ATCC 27853 at 10 ug after 24 hrs by agar disk diffusion assay. The settings on record: ATCC 27853, 24 h, read-out: IZ. A digest of the protocol: as §2
Assay [11] has as its system Mycolicibacterium smegmatis. In words: Antibacterial activity against Mycobacterium smegmatis CCM 2067 at 10 ug after 24 hrs by agar disk diffusion assay. The note with it: CCM 2067, 24 h, read-out: IZ. Put shortly:
as §2

The subject of assay [12] is Micrococcus luteus. In words: Antibacterial activity against Micrococcus luteus La 2971 at 10 ug after 24 hrs by agar disk diffusion assay. The settings on record: La 2971, 24 h, read-out: IZ. A digest of the protocol:
as §2

The test system of assay [13] is Escherichia coli. In words: Antibacterial activity against Escherichia coli ATCC 11230 at 10 ug after 24 hrs by agar disk diffusion assay. The settings on record: ATCC 11230, 24 h, read-out: IZ. A digest of the protocol: as §2
Assay [14] relates to Staphylococcus aureus. In words: Antibacterial activity against Staphylococcus aureus ATCC 6538 at 10 ug after 24 hrs by agar disk diffusion assay. The settings on record: ATCC 6538, 24 h, read-out: IZ. A digest of the protocol:
as §1

Assay [15] concerns Candida albicans. In words: Antifungal activity against Candida albicans ATCC 10231 at 20 ug after 72 hrs by agar disk diffusion assay. The note with it: ATCC 10231, 72 h, read-out: IZ. A digest of the protocol:
(§3)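 Yeasts were pre-grown in Malt Extract Broth for 48 h. Sterile 6 mm discs loaded with compound solutions freshly made in DMSO were placed on inoculated agar and incubated at 25 °C for 72 h. The medium was supplemented with DMSO as a solvent control, and an appropriate reference antifungal disc was added to each plate.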

In assay [16] the test system is Kluyveromyces marxianus. In words: Antifungal activity against Kluyveromyces fragilis NRRL 2415 at 20 ug after 72 hrs by agar disk diffusion assay. The note with it: NRRL 2415, 72 h, read-out: IZ. Put shortly: as §3
In assay [17] the test system is Rhodotorula mucilaginosa. In words: Antifungal activity against Rhodotorula rubra DSM 70403 at 20 ug after 72 hrs by agar disk diffusion assay. The settings on record: DSM 70403, 72 h, read-out: IZ. A digest of the protocol:
as §3

Assay [18] concerns Hanseniaspora guilliermondii. In words: Antifungal activity against Hanseniaspora guilliermondii DSM 3432 at 20 ug after 72 hrs by agar disk diffusion assay. The settings on record: DSM 3432, 72 h, read-out: IZ. Put shortly:
as §3

Assay [19] has as its system Debaryomyces hansenii. In words: Antifungal activity against Debaryomyces hansenii DSM 70238 at 20 ug after 72 hrs by agar disk diffusion assay. The note with it: DSM 70238, 72 h, read-out: IZ. Put shortly: as §3
In assay [20] the test system is Micrococcus luteus. In words: Antibacterial activity against Micrococcus luteus La 2971 at 5 ug after 24 hrs by agar disk diffusion assay. The settings on record: La 2971, 24 h, read-out: IZ. Put shortly:
as §2

Assay [21] deals with Mycolicibacterium smegmatis. In words: Antibacterial activity against Mycobacterium smegmatis CCM 2067 at 5 ug after 24 hrs by agar disk diffusion assay. The settings on record: CCM 2067, 24 h, read-out: IZ. Put shortly: as §2
Assay [22] concerns Pseudomonas aeruginosa. In words: Antibacterial activity against Pseudomonas aeruginosa ATCC 27853 at 5 ug after 24 hrs by agar disk diffusion assay. The note with it: ATCC 27853, 24 h, read-out: IZ. Put shortly: as §2
For assay [23], the system named is Klebsiella pneumoniae. In words: Antibacterial activity against Klebsiella pneumoniae UC57 at 5 ug after 24 hrs by agar disk diffusion assay. The settings on record: UC57, 24 h, read-out: IZ. A digest of the protocol:
as §2

The test system of assay [24] is Bacillus cereus. In words: Antibacterial activity against Bacillus cereus ATCC 7064 at 5 ug after 24 hrs by agar disk diffusion assay. The note with it: ATCC 7064, 24 h, read-out: IZ. A digest of the protocol: as §2
The subject of assay [25] is Proteus vulgaris. In words: Antibacterial activity against Proteus vulgaris ATCC 8427 at 5 ug after 24 hrs by agar disk diffusion assay. The note with it: ATCC 8427, 24 h, read-out: IZ. A digest of the protocol: as §2
For assay [26], the system named is Escherichia coli. In words: Antibacterial activity against Escherichia coli ATCC 11230 at 5 ug after 24 hrs by agar disk diffusion assay. The settings on record: ATCC 11230, 24 h, read-out: IZ. Put shortly: as §2
Assay [27] relates to Listeria monocytogenes. In words: Antibacterial activity against Listeria monocytogenes ATCC 15313 at 5 ug after 24 hrs by agar disk diffusion assay. The settings on record: ATCC 15313, 24 h, read-out: IZ. Put shortly: as §2
Assay [28] concerns Staphylococcus aureus. In words: Antibacterial activity against Staphylococcus aureus ATCC 6538 at 5 ug after 24 hrs by agar disk diffusion assay. The settings on record: ATCC 6538, 24 h, read-out: IZ. A digest of the protocol:
as §1

`Clc1ccccc1C(c1ccccc1)(c1ccccc1)n1ccnc1` [CLOTRIMAZOLE]: the zone of inhibition at 10 µg/disc in [1] was 22 mm; in the assay on Candida albicans [2] it was 16 mm; with Kluyveromyces marxianus [3], 15 mm; with Debaryomyces hansenii [4] it was 18 mm; with Rhodotorula mucilaginosa [5] it was 18 mm.
`CC1(C)S[C@@H]2[C@H](NC(=O)[C@H](N)c3ccccc3)C(=O)N2[C@H]1C(=O)O` [AMPICILLIN]: the zone of inhibition at 10 µg/disc in the assay on Bacillus cereus [6] amounted to 10 mm; in the assay with Klebsiella pneumoniae [7], 14 mm; in the assay with Listeria monocytogenes [8], 12 mm; in the assay on Proteus vulgaris [9], 12 mm; in the assay with Pseudomonas aeruginosa [10], 32 mm; in [11], 21 mm. In addition, the values for the zone of inhibition at 10 µg/disc with Micrococcus luteus [12], with Escherichia coli [13] and in the assay with Staphylococcus aureus [14] were 16 mm, 12 mm and 16 mm, respectively.
`CC(=O)N1CCN(c2ccc(OCC3COC(Cn4ccnc4)(c4ccc(Cl)cc4Cl)O3)cc2)CC1` (stereo not drawn) [KETOCONAZOLE]: the zone of inhibition at 20 µg/disc worked out at 22 mm in the assay with Candida albicans [15]; 21 mm in the assay on Kluyveromyces marxianus [16]; 16 mm in the assay with Rhodotorula mucilaginosa [17]; 24 mm in assay [18]; 14 mm with Debaryomyces hansenii [19].
Consider `CC1COc2c(N3CCN(C)CC3)c(F)cc3c(=O)c(C(=O)O)cn1c23` (stereo not drawn) [OFLOXACIN], for which the zone of inhibition at 5 µg/disc was 28 mm with Micrococcus luteus [20]; 32 mm in assay [21]; 28 mm in the assay on Pseudomonas aeruginosa [22]; 28 mm with Klebsiella pneumoniae [23]; 44 mm in the assay with Bacillus cereus [24]; 30 mm in the assay on Proteus vulgaris [25]. Besides, the zone of inhibition at 5 µg/disc was found to be 30 mm in the assay on Escherichia coli [26], 30 mm in the assay with Listeria monocytogenes [27] and 24 mm in the assay with Staphylococcus aureus [28].
